Data taken from ChEMBL document CHEMBL4396890, “Synthesis, Biological Evaluation, Structure-Activity Relationship, and Mechanism of Action Studies of Quinoline-Metronidazole Derivatives Against Experimental Visceral Leishmaniasis” (J Med Chem, 2019).
Calls of active or inactive are those of the source. The rule behind the calls is not given here.

Assays:
[1] = test system: Leishmania donovani; test: Antileishmanial activity against Leishmania donovani MHOM/IN/80/Dd8 amastigotes harboring luciferase reporter gene infected in mouse J774 cells at 100 uM after 48 hrs by Steady-Glo luminescence assay; format: functional, organism-based
How it was run: (§1)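 Infection of J774 macrophages with L. donovani Dd8 promastigotes at a 1:8 cell:parasite ratio. Compounds were diluted 2-fold in RPMI over 3.125–100 μM final and applied for 48 h. Amastigote inhibition was read by luciferase (RLU) or by Giemsa count of amastigotes per 100 macrophages. IC50 was from dose–response; n = 3 independent experiments done in replicate.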

[2] = test system: Leishmania donovani; test: Antileishmanial activity against Leishmania donovani MHOM/IN/80/Dd8 promastigotes harboring luciferase reporter gene at 50 uM after 48 hrs by Steady-Glo luminescence assay relative to control; format: functional; conditions: MHOM/IN/80/Dd8, 48 h
How it was run: (§2)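 Luciferase-expressing L. donovani Dd8 promastigotes were grown at 24 °C in M199 with 10% heat-inactivated FBS and G418 20 μg/mL. They were treated at varied concentrations for 24 and 48 h, and inhibition was read as relative luminescence units versus untreated control. IC50 was from dose–response; screening values are mean ± SD of at least three experiments in duplicate.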

[3] = test system: Leishmania donovani; test: Antileishmanial activity against Leishmania donovani MHOM/IN/80/Dd8 promastigotes harboring luciferase reporter gene after 48 hrs by Steady-Glo luminescence assay relative to control; format: functional; how it was run: as §2
[4] = test system: Leishmania donovani; test: Antileishmanial activity against Leishmania donovani MHOM/IN/80/Dd8 amastigotes harboring luciferase reporter gene infected in mouse J774 cells after 48 hrs by Steady-Glo luminescence assay; format: functional, organism-based; conditions: for IC50: MHOM/IN/80/Dd8, J774, 48 h; how it was run: as §1
[5] = Cytotoxicity against mouse J774 cells assessed as cell viability up to 50 uM measured after 48 hrs by MTT assay relative to control; format: cell-based; conditions: read-out: Activity
How it was run: (§3)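 Vero cells and J774 macrophages were exposed to 12.5−400 μM compound for 48 h. Viability was read by MTT. CC50 was derived from the curve. Mean ± SD, n = 3 experiments in replicate.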

[6] = test system: Leishmania donovani; test: Antileishmanial activity against Leishmania donovani MHOM/IN/80/Dd8 promastigotes harboring luciferase reporter gene at 25 uM after 48 hrs by Steady-Glo luminescence assay relative to control; format: functional; conditions: MHOM/IN/80/Dd8, 48 h; how it was run: as §2
[7] = Intrinsic clearance in rat liver microsomes at 10 ug/ml preincubated for 5 mins followed by NADPH addition measured after 60 mins by UPLC analysis; format: ADME, Microsome; conditions: read-out: CLH
How it was run: (§4)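 Compound was incubated with rat liver microsomes, sampling % remaining up to 60 min. In vitro half-life and related parameters came from a plot of ln(% remaining) versus incubation time.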

[8] = Stability in rat plasma assessed as parent compound remaining at 10 ug/ml measured after 2 hrs by UPLC analysis; format: ADME, cell-free; conditions: read-out: Stability
[9] = Toxicity in BALB/c mouse infected with Leishmania donovani MHOM/IN/80/Dd8 promastigotes assessed as effect on health at 12.5 to 200 mg/kg, ip administered once daily for 5 days measured up to 7 days post dose; format: organism-based; conditions: in vivo
How it was run: (§5)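 BALB/c mice (20 ± 2 g) were infected by tail-vein injection of 2 × 10^7 stationary-phase promastigotes. At day 15 they received ip doses in 8% DMSO/PBS for 5 consecutive days and were killed at day 7 post-treatment. Survival, general health and body weight were monitored; 5 mice per group.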

[10] = Toxicity in BALB/c mouse infected with Leishmania donovani MHOM/IN/80/Dd8 promastigotes assessed as death at 12.5 to 200 mg/kg, ip administered once daily for 5 days measured up to 7 days post dose; format: organism-based; conditions: in vivo; how it was run: as §5
[11] = Half life in rat liver microsomes at 10 ug/ml preincubated for 5 mins followed by NADPH addition measured after 60 mins by UPLC analysis; format: ADME, Microsome; how it was run: as §4
[12] = test system: Leishmania donovani; test: Antileishmanial activity against Leishmania donovani MHOM/IN/80/Dd8 promastigotes infected in ip dosed BALB/c mouse assessed as reduction in parasite load in liver administered once daily for 5 days measured 7 days post dose by giemsa staining-based assay; format: functional, organism-based
How it was run: (§6)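 Hamster-passaged strain was transformed to promastigotes. Stationary-phase cells (2 × 10^7 in 0.2 mL PBS) were injected into the tail vein of BALB/c mice. From day 15 post-infection, mice received compound ip in 8% DMSO in PBS for 5 consecutive days, 5 mice per group. Mice were killed day 7 post-treatment. Liver and spleen burden was read from Giemsa-stained stamp smears as LDU.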

[13] = test system: Leishmania donovani; test: Antileishmanial activity against Leishmania donovani MHOM/IN/80/Dd8 promastigotes infected in ip dosed BALB/c mouse assessed as reduction in parasite load in spleen administered once daily for 5 days measured 7 days post dose by giemsa staining-based assay; format: functional, organism-based; how it was run: as §6
[14] = Stability in rat liver microsomes assessed as parent compound remaining at 10 ug/ml preincubated for 5 mins followed by NADPH addition measured after 60 mins by UPLC analysis; format: ADME, Microsome; conditions: read-out: Stability
How it was run: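 Compound incubated with rat liver microsomes and the percentage remaining was followed over time up to 60 min. In vitro half-life and related parameters were derived from a plot of the natural log of percent remaining against incubation time.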

[15] = test system: Leishmania donovani; test: Antileishmanial activity against Leishmania donovani MHOM/IN/80/Dd8 amastigotes harboring luciferase reporter gene infected in mouse J774 cells by Giemsa staining-based microscopic assay; format: functional, organism-based; conditions: TDE = time-dependent effect; how it was run: as §1
[16] = test system: Leishmania donovani; test: Antileishmanial activity against Leishmania donovani MHOM/IN/80/Dd8 promastigotes infected in BALB/c mouse assessed as reduction in parasite load in liver at 50 mg/kg, ip administered once daily for 5 days measured 7 days post dose by giemsa staining-based assay relative to control; format: functional; set-up: scale not given: the % may be the effect or the level left; how it was run: as §6
[17] = test system: Leishmania donovani; test: Antileishmanial activity against Leishmania donovani MHOM/IN/80/Dd8 amastigotes harboring luciferase reporter gene infected in mouse J774 cells at 100 uM by Giemsa staining-based microscopic assay; format: functional, organism-based; how it was run: as §1
[18] = test system: Leishmania donovani; test: Antileishmanial activity against Leishmania donovani MHOM/IN/80/Dd8 amastigotes harboring luciferase reporter gene infected in mouse J774 cells at 25 uM after 48 hrs by Steady-Glo luminescence assay relative to control; format: functional; conditions: MHOM/IN/80/Dd8, J774, 48 h; how it was run: as §1
[19] = Cytotoxicity against African green monkey Vero cells assessed as cell viability up to 100 uM measured after 48 hrs by MTT assay relative to control; format: cell-based; conditions: chlorocebus sabaeus, read-out: Activity; how it was run: as §3
[20] = Stability of the compound in simulated gastric fluid assessed as parent compound remaining measured after 2 hrs by UPLC analysis; format: ADME; conditions: read-out: Stability
How it was run: (§7)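 Compound incubated 2 h in simulated gastric fluid (pH 1.2) […] or in simulated intestinal fluid (pH 6.5) […]; the percentage of intact compound remaining was reported.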

[21] = test system: Leishmania donovani; test: Antileishmanial activity against Leishmania donovani MHOM/IN/80/Dd8 amastigotes harboring luciferase reporter gene infected in mouse J774 cells at 50 uM after 48 hrs by Giemsa staining-based microscopic assay relative to control; format: functional; conditions: MHOM/IN/80/Dd8, J774, 48 h; how it was run: as §1
[22] = Stability of the compound in simulated intestinal fluid assessed as parent compound remaining measured after 2 hrs by UPLC analysis; format: ADME; conditions: read-out: Stability; how it was run: as §7
[23] = test system: Leishmania donovani; test: Antileishmanial activity against Leishmania donovani MHOM/IN/80/Dd8 amastigotes harboring luciferase reporter gene infected in mouse J774 cells after 48 hrs by Giemsa staining-based microscopic assay; format: functional, organism-based; conditions: for IC50: MHOM/IN/80/Dd8, J774, 48 h; how it was run: as §1
[24] = test system: Leishmania donovani; test: Antileishmanial activity against Leishmania donovani MHOM/IN/80/Dd8 promastigotes harboring luciferase reporter gene after 48 hrs by Steady-Glo luminescence assay; format: functional, organism-based; conditions: for IC50: MHOM/IN/80/Dd8, 48 h; how it was run: as §2

Cc1cc(-c2ccc(OCCn3c([N+](=O)[O-])cnc3C)cc2)nc2ccccc12
inhibition [1]: Active | inhibition at 50 µM [2]: 94.4% | Imax [3]: >93% | inhibition [4]: Dose-dependent effect | IC50 [4]: 3.75 µM | viability at 48 h [5]: > 92% | inhibition at 25 µM [6]: 85.8% | microsomal CLint at 10 ug/ml [7]: 9.3 µL/min/mg | remaining at 2 h, 10 ug/ml [8]: 88.5% | Activity [9]: Non-Toxic | Activity [10]: Non-Toxic | half-life at 10 ug/ml [11]: 2.5 h | Activity [12]: Dose-dependent effect | Activity [13]: Dose-dependent effect | remaining at 1 h, 10 ug/ml [14]: 76% | inhibition [15]: Tde | Activity [16]: >82.3% | inhibition [17]: Active | inhibition at 25 µM [18]: 83.2% | viability at 48 h [19]: > 86% | remaining at 2 h [20]: 83.6% | inhibition at 50 µM [21]: > 93% | remaining at 2 h [22]: 43.6% | inhibition [23]: Dose-dependent effect | IC50 [23]: 4.06 µM | inhibition [24]: Dose-dependent effect | IC50 [24]: 5.42 µM

Cc1cc(-c2cccc(OCCn3c([N+](=O)[O-])cnc3C)c2)nc2ccccc12
inhibition [1]: Active | inhibition at 50 µM [2]: 94.7% | Imax [3]: >93% | inhibition [4]: Dose-dependent effect | IC50 [4]: 9.81 µM | viability at 48 h [5]: > 92% | inhibition at 25 µM [6]: 77.8% | microsomal CLint at 10 ug/ml [7]: 10.7 µL/min/mg | remaining at 2 h, 10 ug/ml [8]: 68.2% | Activity [9]: Non-Toxic | Activity [10]: Non-Toxic | half-life at 10 ug/ml [11]: 2.18 h | Activity [12]: Dose-dependent effect | Activity [13]: Dose-dependent effect | remaining at 1 h, 10 ug/ml [14]: 72.8% | inhibition [15]: Tde | Activity [16]: >50% | inhibition [17]: Active | inhibition at 25 µM [18]: 75.2% | viability at 48 h [19]: > 86% | remaining at 2 h [20]: 84.7% | inhibition at 50 µM [21]: > 93% | remaining at 2 h [22]: 11.4% | inhibition [23]: Dose-dependent effect | IC50 [23]: 9.09 µM | inhibition [24]: Dose-dependent effect | IC50 [24]: 9.54 µM
